Compound activity deposited in PubChem BioAssay by several laboratories.
NR2E3 ag-1: agonists of human NR2E3 nuclear receptor | AID 602229 | inhibition of corepressor binding, % at 3.98 µM | 360,000 compounds, 0.35% hits | Q9Y5X4 | CHO-S Gal4-NCOR/VP16-NR2E3 two-hybrid, luciferase;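 active = inhibition above the mean of all tested compounds plus 3 SD, cut at about 70% in these data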;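 also: higher means lower luciferase signal from less NR2E3 corepressor binding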
Target sequence (Q9Y5X4 whole entry, looked up, the tested form may be a part): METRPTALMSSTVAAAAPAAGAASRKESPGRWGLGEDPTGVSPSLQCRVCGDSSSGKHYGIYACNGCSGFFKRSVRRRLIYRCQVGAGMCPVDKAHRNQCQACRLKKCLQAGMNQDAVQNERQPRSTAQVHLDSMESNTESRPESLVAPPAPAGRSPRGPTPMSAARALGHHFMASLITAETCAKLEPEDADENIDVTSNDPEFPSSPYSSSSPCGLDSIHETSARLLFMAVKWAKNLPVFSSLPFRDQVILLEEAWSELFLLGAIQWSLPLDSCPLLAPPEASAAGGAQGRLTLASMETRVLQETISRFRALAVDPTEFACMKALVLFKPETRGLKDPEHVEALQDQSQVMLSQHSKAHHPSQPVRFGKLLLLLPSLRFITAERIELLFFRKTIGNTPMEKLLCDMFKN
ADAM17 inh: inhibitors of human ADAM17; P78536; recombinant ADAM17, EDANS/DABCYL FRET peptide cleavage; inhibition, % at 6.95 µM; 370,000 compounds, 0.83% hits; AID 720648;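 active = inhibition above the mean of compounds lying between control limits plus 3 SD, set per campaign, cut at about 8.5% in these data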
NR2E3 ag-2: agonists of human nuclear receptor NR2E3 | inhibition of corepressor binding, % at 4.78 µM | GST-NR2E3/biotin-RetCOR TR-FRET, 1536-well | 320,000 compounds, 0.12% hits;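 active = percent inhibition above the cutoff of mean plus 3 SD of all tested compounds, set per screening campaign, cut at about 20% in these data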
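Material: NR2E3–RetCOR corepressor complex / Amount: 1.35 nM GST-NR2E3 / Medium: Tris pH 7.5 / Compound: single nominal compound dose of 4.8 µM / Incubation: 5 h at 4 °C / Technique: TR-FRET, Eu(K)-anti-GST donor, streptavidin-D2 acceptor, ex 340, em 617/671 nm / Read-out basis: percent loss of FRET ratio relative to control wells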
KLK7 zymogen act: activates the human kallikrein-7 zymogen | P49862 | purified proKLK7, EDANS-DABCYL substrate fluorescence; 100% is mature enzyme control, 0% vehicle | activation, % at 7 µM | 370,000 compounds, 0.9% hits;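 active = activation above the mean of all tested compounds plus 3 SD, computed per campaign excluding outliers beyond control limits, cut at about 13% in these data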
Target sequence (P49862 whole entry, looked up): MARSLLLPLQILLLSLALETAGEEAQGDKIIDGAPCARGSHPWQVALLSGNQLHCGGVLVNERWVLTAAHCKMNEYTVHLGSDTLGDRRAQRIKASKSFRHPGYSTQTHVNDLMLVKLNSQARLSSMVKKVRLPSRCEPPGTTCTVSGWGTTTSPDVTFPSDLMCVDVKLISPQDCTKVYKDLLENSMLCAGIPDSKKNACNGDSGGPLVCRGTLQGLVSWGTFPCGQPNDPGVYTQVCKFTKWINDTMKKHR
JMJD2C inh: human JMJD2C demethylase inhibition | Q9H3R0 | GST-JMJD2C(1-420) H3K9me3 demethylation, DELFIA europium | inhibition, % at 2.35 µM | 330,000 compounds, 0.069% hits | AID 2099;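 active = more than half of a compound's replicate wells show inhibition beyond 50%, single wells judged on their own value; inconclusive = some, but no more than half, of replicates pass 50% inhibition; inactive = no replicate passes 50% inhibition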;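 also: signal counts dimethyl H3K9 product captured on neutravidin plate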
ADAM10 inh: inhibits human ADAM10; 370,000 compounds, 0.62% hits; O14672; inhibition, % at 7 µM; recombinant ADAM10, EDANS/DABCYL FRET peptide cleavage, 3 h;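 active = inhibition above a per-campaign cutoff equal to the mean of compounds falling between control-based bounds plus 3 SD, cut at about 20% in these data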
KLK7 act conf: confirmation of human kallikrein-7 zymogen activators. 3,200 compounds, 68% hits. shares compounds with KLK7 zymogen act. purified proKLK7, EDANS-DABCYL substrate fluorescence; scaled: vehicle 0, mature enzyme 100. activation, % at 7 µM;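 active = activation, as change over the incubation, above the mean of all tested compounds plus 3 SD, cut at about 13% in these data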
EDANS interfere: optically interferes with EDANS-DABCYL signal, flagging KLK7 hits. shares compounds with KLK7 zymogen act. 3,200 compounds, 80% hits. EDANS-DABCYL substrate fluorescence interference, no enzyme, 4 h; solvent 0%, active enzyme control 100%. activation, % at 7 µM. AID 686952;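 active = activation above the all-compound mean plus 3 SD, ignoring values outside control-based bounds, cut at about 4.8% in these data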;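 also: value is the 4 h activation minus the activation read at time zero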
EDANS interf: counter-screen for kallikrein-7 activators: EDANS-DABCYL interference, dose response; shares compounds with KLK7 zymogen act; EDANS-DABCYL peptide fluorescence interference, no enzyme; EC50, µM; 250 compounds, 20% hits; AID 720493;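 active = compounds that raise the fluorescence signal in this interference counterscreen, with EC50 at or below 10 µM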;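 also: intact quenched peptide substrate alone read at 355 nm excitation and 520 nm emission; signal is fluorescence gain from T0 to T4 after four hours at room temperature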
Large screens that a line does not name were inactive (follow-up assays come after a bar, where shown). In the library only some 2.5% were active in any assay of this set; here they are far more common.

CCCCn1c(N)c(C(=O)OCCOC)c2nc3ccccc3nc21	none
COC(=O)C1=C(c2ccccc2OCc2ccccc2)C[C@@H]2CC[C@H]1N2C(=O)NCc1ccc(N(C)C)cc1	none
COc1ccc2ccccc2c1CNCCc1ccccc1	none
COC(=O)C(C)Oc1cc(C)cc2oc(=O)c3c(c12)CCC3 (stereo not drawn)	KLK7 zymogen act 16.5 | KLK7 act conf inactive | EDANS interfere 12.3
COc1ccc(-c2cc(=NCCC(=O)O)c3cc(C)ccc3o2)cc1	KLK7 zymogen act 85.5 (no result: NR2E3 ag-2) | KLK7 act conf 68.5 | EDANS interfere 72.8
COc1cccc(N(C(C)=O)C2=NCCCS2)c1	none
OC(c1ccc(F)cc1)(c1ccc(F)cc1)[C@@H]1CCCN1	none
C[C@H]1CN([C@@H](C)CO)C(=O)CCCn2nncc2CO[C@H]1CN(C)C(=O)Oc1ccc2ccccc2c1	none (no result: NR2E3 ag-2, JMJD2C inh)
Cc1cc(OCC(=O)N2CCC(C(=O)O)CC2)c2c3c(c(=O)oc2c1)CCC3	KLK7 zymogen act 18.8 | KLK7 act conf 12.9 | EDANS interfere 15.8
COc1ccccc1OCCCn1cc(C(=O)C2CC2)c2ccccc21	none
CN(C)[C@@H]1C(=O)C(C(N)=O)=C(O)[C@@]2(O)C(=O)C3=C(O)c4c(O)ccc(Cl)c4[C@@](C)(O)[C@H]3C[C@@H]12	KLK7 zymogen act 12.8 (no result: JMJD2C inh) | KLK7 act conf 37.2 | EDANS interfere 35.0
O=C(Cc1cc(=O)oc2cc(O)ccc12)NN=Cc1ccc(N(CCCl)CCCl)cc1	KLK7 zymogen act 119.4 (no result: NR2E3 ag-2, JMJD2C inh) | KLK7 act conf 43.9 | EDANS interfere 31.4 | EDANS interf inactive
CC1=NCCc2c1[nH]c1cc(O)ccc21	KLK7 zymogen act 80.0 (no result: JMJD2C inh) | KLK7 act conf 67.5 | EDANS interfere 70.5
C#CC1(O)CCC2C3CCC4=CC(=O)CCC4=C3C=CC21C (stereo not drawn)	KLK7 zymogen act 14.0 (no result: NR2E3 ag-2, JMJD2C inh) | KLK7 act conf inactive | EDANS interfere 10.7
CC1CN2c3ccc([N+](=O)[O-])cc3CC3(C(=O)N(C)C(=O)N(C)C3=O)C2C(C)O1 (stereo not drawn)	none
Cn1c(O)c(/C=C2\C=Nc3ccccc32)c(=O)n(C)c1=O	none
Cn1c(O)c(/C=C2\C=c3ccccc3=NC2=O)c(=O)n(C)c1=O	KLK7 zymogen act 13.4 (no result: NR2E3 ag-2) | KLK7 act conf 14.4 | EDANS interfere 12.3
O=c1[nH]c(=S)n(Cc2ccc(F)cc2)c(O)c1/C=N/N1CCCCC1	KLK7 zymogen act 13.7 | KLK7 act conf inactive | EDANS interfere inactive
CC(C)OC(=O)c1c(N)n(CC2CCCO2)c2nc3ccccc3nc12 (stereo not drawn)	KLK7 zymogen act 48.0 | KLK7 act conf 72.6 | EDANS interfere 72.5
Nc1c(C(=O)NCc2ccco2)c2nc3ccccc3nc2n1CCN1CCOCC1	KLK7 zymogen act 34.3 | KLK7 act conf inactive | EDANS interfere inactive
CCOC(=O)c1c(N)n(Cc2ccco2)c2nc3ccccc3nc12	KLK7 zymogen act 47.4 | KLK7 act conf 60.3 | EDANS interfere 78.5
O=C1/C(=C\c2cc3c(cc2Br)OCO3)N2CCC1CC2	none (no result: ADAM17 inh, KLK7 zymogen act, ADAM10 inh)
CCOC(=O)C1(CCCc2ccccc2)CCN(C2CCC2)CC1	none
COCCOC(=O)c1c(N)n(Cc2ccccc2)c2nc3ccccc3nc12	KLK7 zymogen act 31.5 | KLK7 act conf inactive | EDANS interfere inactive
O=c1[nH]c(=S)n(Cc2ccc(F)cc2)c(O)c1C=NCC1CCCO1 (stereo not drawn)	none
O=c1c2ccccc2nc(/C=C/c2ccc(O)cc2)n1-c1ccc(O)cc1	KLK7 zymogen act 26.5 | KLK7 act conf 13.9 | EDANS interfere inactive | EDANS interf inactive
CC[C@@]1(O)C(=O)OCc2c1cc1n(c2=O)Cc2cc3c(NC(=O)CN)cccc3nc2-1	KLK7 zymogen act 350.0 | KLK7 act conf 108.9 | EDANS interfere 98.7
O=c1ccc2cc(O[C@@H]3O[C@H](CO)[C@@H](O)[C@H](O)[C@H]3O)c(O)cc2o1	KLK7 zymogen act 53.5 (no result: NR2E3 ag-2, JMJD2C inh) | KLK7 act conf 67.1 | EDANS interfere 70.6
COc1ccc(C2=NCC(=S)Nc3ccc(Cl)cc32)cc1Cl	none
O=C(c1cc2c(s1)-c1ccccc1OC2)N1CCC2(CC1)OCCO2	KLK7 zymogen act 50.3 | KLK7 act conf 62.7 | EDANS interfere 74.9
Cc1ccc(C(=O)O)cc1N=Nc1c(O)[nH]c(=O)[nH]c1=O	none
COc1ccc(-c2cc(=Nc3ccccc3)c3cc(C)ccc3o2)cc1	none
CN1C[C@H](CO)C=C2c3cccc4[nH]cc(c34)C[C@H]21	KLK7 zymogen act 39.4 | KLK7 act conf 29.7 | EDANS interfere 24.8 | EDANS interf inactive
O=C(CCC(=O)N1C[C@H]2C[C@@H](C1)c1cccc(=O)n1C2)NCc1ccc(F)cc1	none
Cc1ccc(S(=O)(=O)N[C@@H](CCCCN)C(=O)CCl)cc1	none
CC(=NCc1ccc2c(c1)OCO2)c1c(O)n(-c2ccccc2)c(=O)[nH]c1=O	none
COc1ccc2c3c([nH]c2c1)C(C)=NCC3	KLK7 zymogen act 54.3, JMJD2C inh inconclusive | KLK7 act conf 58.3 | EDANS interfere 72.3
CCC(=Nc1ccccc1N)c1c(O)[nH]c(=O)[nH]c1=O	none
O=C1NCN(c2ccccc2)C12CCN(C(CCc1ccccc1)c1nnnn1C1CCCCC1)CC2 (stereo not drawn)	none (no result: NR2E3 ag-2, JMJD2C inh)
CC(C)c1ccc(NC(=O)CCNC(=O)N2C[C@H]3C[C@@H](C2)c2cccc(=O)n2C3)cc1	none
